# Reference: ChEMBL document CHEMBL1629563, “Pharmacokinetic and safety evaluation of BILR 355, a second-generation nonnucleoside reverse transcriptase inhibitor, in healthy volunteers” (Antimicrob Agents Chemother, 2008)
# Experiments:
# Homo sapiens [1] = experiment: Toxicity in healthy human assessed as occurrence of fatigue at 50 mg, po administered as single dose coadministered with 100 mg of ritonavir; assay type: organism-based; details: in vivo
# Homo sapiens [2] = experiment: Toxicity in healthy human assessed as occurrence of increase in alanine aminotransferase level at 25 mg, po administered as single dose relative to control; assay type: organism-based; details: in vivo
# Homo sapiens [3] = experiment: Toxicity in healthy human assessed as occurrence of headache at 50 mg, po administered as single dose relative to control; assay type: organism-based; details: in vivo
# Homo sapiens [4] = experiment: Toxicity in healthy human assessed as occurrence of frequent bowel movements at 1 mg, po administered as single dose relative to control; assay type: organism-based; details: in vivo
# [5] = Renal clearance in healthy human at 25 mg, po administered as single dose coadministered with 100 mg of ritonavir by high-pressure liquid chromatography-tandem mass spectrometry/mass spectrometry method; assay type: ADME, organism-based, Kidney; details: in vivo, read-out: CL_renal (converted)
# Homo sapiens [6] = experiment: Toxicity in healthy human assessed as occurrence of constipation at 5 mg, po administered as single dose relative to control; assay type: organism-based; details: in vivo
# Homo sapiens [7] = experiment: Toxicity in healthy human assessed as occurrence of aphthous stomatitis at 50 mg, po administered as single dose coadministered with 100 mg of ritonavir; assay type: organism-based; details: in vivo
# [8] = AUC (0 to last) in healthy human at 12.5 mg, po administered as single dose coadministered with 100 mg of ritonavir; assay type: ADME, organism-based; set-up: dose 12.5 mg, time 0 - last, route oral; details: plasma
# Summary of the method: (§1)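 Healthy male volunteers, fasted. Ritonavir 100 mg given 10 h before and again together with single oral BILR 355 in PEG solution. EDTA plasma sampled predose to 144 h. LC-MS/MS assay after protein precipitation. Noncompartmental analysis, AUC by linear up/log down trapezoidal rule; Vss = CL/F·(MRTp.o. − 1/Ka).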
# [9] = AUC (0 to infinity) in healthy human at 50 mg, po administered as single dose coadministered with 100 mg of ritonavir; assay type: ADME, organism-based; set-up: dose 50 mg, time infinity, route oral; details: plasma; summary of the method: as §1
# [10] = Drug excretion in healthy human urine assessed as unchanged drug at 5 mg, po administered as single dose by high-pressure liquid chromatography-tandem mass spectrometry/mass spectrometry method; assay type: ADME, organism-based; details: read-out: Drug uptake
# Summary of the method: (§2)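 Urine was collected by weight after one oral dose of BILR 355 in PEG solution in fasted healthy males. Intervals were predose blank, 0-6, 6-24 and 24-72 h, with the bladder voided before each. Aliquots were stored at −20°C and assayed by LC-MS/MS. fe = amount of unchanged drug excreted (Ae) as a percentage of the administered dose.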
# Homo sapiens [11] = experiment: Toxicity in healthy human assessed as occurrence of fatigue at 87.5 mg, po administered as single dose coadministered with 100 mg of ritonavir; assay type: organism-based; details: in vivo
# [12] = Tmax in healthy human at 75 mg, po administered as single dose; assay type: ADME, organism-based; details: in vivo
# [13] = Drug excretion in healthy human urine assessed as unchanged drug at 37.5 mg, po administered as single dose coadministered with 100 mg of ritonavir by high-pressure liquid chromatography-tandem mass spectrometry/mass spectrometry method; assay type: ADME, organism-based; details: read-out: Drug uptake
# Summary of the method: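 Ritonavir 100 mg was given 10 h before and with one oral dose of BILR 355 in PEG solution. Urine was collected by weight as predose blank, then 0-6, 6-24 and 24-72 h, stored at −20°C and assayed by LC-MS/MS. fe = unchanged drug excreted (Ae) as a percentage of dose. Line 50: high-fat breakfast 30 min before dosing.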
# Homo sapiens [14] = experiment: Ratio of half life in human at 50 mg, po in presence of 100 mg of ritonavir to half life in human at 50 mg, po; assay type: ADME, organism-based; details: in vivo
# [15] = Apparent volume of distribution at steady state in healthy human at 50 mg, po administered as single dose coadministered with 100 mg of ritonavir; assay type: ADME, organism-based; details: in vivo, read-out: Vss/F
# Summary of the method: (§3)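 Healthy male volunteers, fasted overnight, got one oral dose of BILR 355 in PEG solution with 200 ml water. Ritonavir 100 mg was given 10 h before and again with the dose. Plasma was sampled (EDTA) from predose to 144 h and assayed by validated LC-MS/MS. Cmax and Vz/F came from noncompartmental analysis. Vss/F = CL/F·(MRTp.o. − 1/Ka), with Ka from compartmental modelling.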
# [16] = Cmax in healthy human at 62.5 mg, po administered as single dose coadministered with 100 mg of ritonavir by high-pressure liquid chromatography-tandem mass spectrometry/mass spectrometry method; assay type: ADME, organism-based; set-up: dose 62.5 mg, route oral; details: in vivo; summary of the method: as §3
# [17] = Half life in healthy human at 62.5 mg, po administered as single dose coadministered with 100 mg of ritonavir; assay type: ADME, organism-based; details: in vivo
# [18] = AUC (0 to infinity) in healthy human at 5 mg, po administered as single dose coadministered with 100 mg of ritonavir; assay type: ADME, organism-based; set-up: dose 5 mg, time infinity, route oral; details: plasma; summary of the method: as §1
# [19] = Cmax in healthy human at 25 mg, po administered as single dose coadministered with 100 mg of ritonavir by high-pressure liquid chromatography-tandem mass spectrometry/mass spectrometry method; assay type: ADME, organism-based; set-up: dose 25 mg, route oral; details: in vivo; summary of the method: as §3
# Homo sapiens [20] = experiment: Ratio of AUC (0 to infinity) in human at 75 mg, po in presence of 100 mg of ritonavir to AUC (0 to infinity) in human at 75 mg, po; assay type: ADME, organism-based; details: in vivo
# Homo sapiens [21] = experiment: Toxicity in healthy human assessed as occurrence of increase in alanine aminotransferase level at 1 mg, po administered as single dose relative to control; assay type: organism-based; details: in vivo
# [22] = Drug excretion in healthy human urine assessed as unchanged drug at 50 mg, po administered as single dose by high-pressure liquid chromatography-tandem mass spectrometry/mass spectrometry method; assay type: ADME, organism-based; details: read-out: Drug uptake; summary of the method: as §2
# Homo sapiens [23] = experiment: Toxicity in healthy human assessed as occurrence of vomiting at 50 mg, po administered as single dose relative to control; assay type: organism-based; details: in vivo
# [24] = Apparent oral clearance in healthy human at 50 mg, po administered as single dose; assay type: ADME, organism-based; details: in vivo
# Summary of the method: (§4)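 Healthy male volunteers, six active plus two placebo per dose group, single oral dose in PEG solution with 200 ml water after overnight fast; breakfast 60 to 90 min post-dose. EDTA plasma sampled predose to 144 h. Assayed by validated LC-MS/MS after protein precipitation. Noncompartmental analysis, AUC by linear up/log down trapezoidal rule; Vss = CL/F·(MRTp.o. − 1/Ka).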
# Homo sapiens [25] = experiment: Toxicity in high fat fed healthy human assessed as occurrence of diarrhea at 50 mg, po administered as single dose coadministered with 100 mg of ritonavir; assay type: organism-based; details: in vivo
# [26] = Renal clearance in healthy human at 62.5 mg, po administered as single dose coadministered with 100 mg of ritonavir by high-pressure liquid chromatography-tandem mass spectrometry/mass spectrometry method; assay type: ADME, organism-based, Kidney; details: in vivo, read-out: CL_renal (converted)
# [27] = Mean residence time in healthy human at 50 mg, po administered as single dose coadministered with 100 mg of ritonavir; assay type: ADME, organism-based; details: in vivo
# [28] = AUC (0 to last) in healthy human at 75 mg, po administered as single dose; assay type: ADME, organism-based; set-up: dose 75 mg, time 0 - last, route oral; details: plasma; summary of the method: as §4
# [29] = Apparent volume of distribution in terminal phase in healthy human at 62.5 mg, po administered as single dose coadministered with 100 mg of ritonavir; assay type: ADME, organism-based; details: in vivo, read-out: Vz/F; summary of the method: as §3
# Homo sapiens [30] = experiment: Toxicity in healthy human assessed as occurrence of herpes simplex at 50 mg, po administered as single dose relative to control; assay type: organism-based; details: in vivo
# [31] = AUC (0 to last) in healthy human at 100 mg, po administered as single dose; assay type: ADME, organism-based; set-up: dose 100 mg, time 0 - last, route oral; details: plasma; summary of the method: as §4
# Homo sapiens [32] = experiment: Toxicity in healthy human assessed as occurrence of migraine at 5 mg, po administered as single dose relative to control; assay type: organism-based; details: in vivo
smiles,measurement,setting,value
CCN1c2ncc(CCOc3cc[n+]([O-])c4ccccc34)cc2C(=O)N(C)c2cccnc21 [BILR 355],Activity,Homo sapiens [1],0%
same,Activity,Homo sapiens [2],0%
same,Activity,Homo sapiens [3],16.7%
same,Activity,Homo sapiens [4],0%
same,CL renal,[5],6.5 mL/min
same,Activity,Homo sapiens [6],0%
same,Activity,Homo sapiens [7],0%
same,AUC(0-t),[8],1680 ng·h/mL
same,AUC(0-inf),[9],6800 ng·h/mL
same,dose excreted,[10],0.172%
same,Activity,Homo sapiens [11],0%
same,Tmax,[12],0.667 h
same,dose excreted,[13],4.58%
same,Ratio,Homo sapiens [14],4.6
same,Vd/F,[15],125 L
same,Cmax,[16],653 ng/mL
same,half-life,[17],9.73 h
same,AUC(0-inf),[18],707 ng·h/mL
same,Cmax,[19],226 ng/mL
same,Ratio,Homo sapiens [20],15
same,Activity,Homo sapiens [21],0%
same,dose excreted,[22],0.485%
same,Activity,Homo sapiens [23],0%
same,CL/F,[24],2150 mL/min
same,Activity,Homo sapiens [25],0%
same,CL renal,[26],7.17 mL/min
same,MRT,[27],16.7 h
same,AUC(0-t),[28],763 ng·h/mL
same,Vd/F,[29],118 L
same,Activity,Homo sapiens [30],0%
same,AUC(0-t),[31],1300 ng·h/mL
same,Activity,Homo sapiens [32],0%
